Compounds with a hit are over-represented: about 2.6% of the library has one in this group of screens.
Rin1-Abl PPI inh – inhibitors of Rin1-Abl protein binding, primary screen, biochemical, TR-FRET. hit rate 0.4% among 360,000. Tyrosine-protein kinase ABL1 (Homo sapiens) + Ras and Rab interactor 1 (Homo sapiens), …. inhibition, % at 7.35 µM; in the data active means inhibition above about 5%, passing the limit was not always enough
Rce1 inh – yeast Rce1p protease inhibitors, primary screen, biochemical, fluorescence, cell-free homogeneous | hit rate 0.27% among 290,000 | yeast membranes, quenched prenylated peptide cleavage fluorescence | calls only | CAAX prenyl protease 2 (Saccharomyces cerevisiae (strain ATCC 204508 / S288c)), Q03530 | AID 2563, 2010;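 active means fall in fluorescence gain of 50% or more versus controls, with final raw signal at or below 3038400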;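 further: plate controls were neutral control wells for no effect and wells lacking membranes for full effect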
Target sequence (Q03530 whole entry, looked up): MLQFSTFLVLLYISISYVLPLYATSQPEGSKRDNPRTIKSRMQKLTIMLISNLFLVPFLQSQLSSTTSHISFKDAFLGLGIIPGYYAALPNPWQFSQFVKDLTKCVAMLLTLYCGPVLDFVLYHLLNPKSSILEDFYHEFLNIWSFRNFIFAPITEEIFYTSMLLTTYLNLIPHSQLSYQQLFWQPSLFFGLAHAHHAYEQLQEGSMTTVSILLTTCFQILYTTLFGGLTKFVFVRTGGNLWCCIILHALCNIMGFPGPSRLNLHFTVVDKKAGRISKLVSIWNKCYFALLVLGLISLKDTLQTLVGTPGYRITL
SKN-1 block – suppressors of acrylamide-induced Pgst-4::GFP reporter in worms, primary screen, SKN-1 inhibitor project, whole organism, uHTS, GFP/RFP fluorescence ratio, strain VP596 | C. elegans VP596 Pgst-4::GFP/RFP ratio, 24 h | inhibition, % at 21.8 µM | hit rate 0.49% among 360,000;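 active means interference check ratio from 0.5 to 1.5 plus GFP to RFP signal ratio inhibition reaching or exceeding a fixed threshold, cut at about 30% in these data, passing the limit was not always enough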
GRK2 aptamer HTS – compounds blocking aptamer binding on GRK2 – biochemical, human GRK2, bead flow cytometry, HTS, primary screen | Beta-adrenergic receptor kinase 1 (Homo sapiens), P25098 | FAM-aptamer displacement from GRK2 | inhibition of aptamer binding, % at 10 µM | hit rate 0.59% among 330,000 | AID 488847, 2010;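 active means inhibition of aptamer binding above 40%, roughly 3 SD of noise, on plates passing a quality check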;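 further: median bead fluorescence of bound FAM aptamer so fluorescent compounds give negative values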
T cell HTS – modulators of CD8 T cell-vesicle binding, primary screen, mouse 2C CD8+ T cells, flow cytometry | 2C CD8+ T cell-vesicle binding; stronger effect = lower value | AID 2052, 2009 | hit rate 0.068% among 330,000 | response (vesicle binding), % at 7 µM;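 active means response, share of CD8 T cells binding vesicles, and their 90th percentile fluorescence all below set limits, cut at about 80% in these data, passing the limit was not always enough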;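 further: values below 100% mean blocked vesicle binding to the CD8+ T cells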
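Material: murine 2C transgenic CD8+ T lymphocytes / Also added: QL9-peptide-loaded Drosophila micro-vesicles bearing Ld, ICAM-1 and B7-1 / Schedule: binding step 1.5 h, 37 °C, antibody labelling 20 min, ice / Signal: flow cytometry, PE anti-B7-1 (FL2) versus Alexa647 anti-CD8 (FL8), PFA-fixed / Evaluation: percent CD8+ FL2 mean versus row control / Benchmarks: naked versus QL9-loaded vesicles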
Myeloid diff MLP – induction of myeloid progenitor differentiation, primary screen, cell-based, flow cytometry, MLPCN library; calls only at 10 µM; hit rate 1% among 360,000; AID 624256, 2012; ER-HoxA9 myeloid progenitors, lysozyme-GFP differentiation;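 active means normalized GFP-positive differentiation at or above the plate's own cutoff, the solvent-only control mean plus 3 SD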;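 further: cells exposed to compound for four days before flow analysis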
GRK2 inh confirm – GRK2 aptamer-displacing inhibitors, retest, confirmation, biochemical, cherry pick 1, bead flow cytometry; shares compounds with GRK2 aptamer HTS; bead-bound GRK2, FAM-aptamer displacement; aptamer displacement, % at 10 µM; hit rate 4% among 2,000; AID 504451, 2011;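 active means aptamer displacement above 40%, near three times the noise of non-fluorescent compounds, on plates passing quality checks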;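 further: negative values mostly reflect intrinsic compound fluorescence rather than true enhancement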
Aptamer quench SP – aptamer fluorescence quenching in GRK2 counter-screen; shares compounds with GRK2 aptamer HTS; Carboxyfluorescein RNA aptamer on beads, flow cytometry quenching; stronger effect = lower value; fluorescence response (% of DMSO), % at 10 µM; 2,000 tested, under 10 active;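 active means compounds that quench the bead-bound fluorescent RNA probe, cutting fluorescence to under half of the solvent control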;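 further: counterscreen run without GRK2 so only probe quenching by compound is measured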
The depositor's hits bear a star.

Results for O=[N+]([O-])c1ccc(N/N=C/c2cccc(O)c2)cc1 ?
Rin1-Abl PPI inh: -1; Rce1 inh: inactive; SKN-1 block: 21; GRK2 aptamer HTS: 0; T cell HTS: 170; Myeloid diff MLP: inactive

Results for CCC(C)NC(=O)CNC(=O)c1nn(-c2ccc(OC)cc2OC)c(=O)c2ccccc12 (centres undefined) ?
Rin1-Abl PPI inh: 0; Rce1 inh: inactive; SKN-1 block: 15; GRK2 aptamer HTS: 0; T cell HTS: 211; Myeloid diff MLP: inactive; GRK2 inh confirm: 0; Aptamer quench SP: 102

Results for CN(C)c1ccc(/C=C/c2nc3ccccc3c(=O)n2-c2ccc(C(=O)O)cc2)cc1 ?
Rin1-Abl PPI inh: -4; Rce1 inh: inactive; SKN-1 block: -27; GRK2 aptamer HTS: 7; T cell HTS: 229; Myeloid diff MLP: active; GRK2 inh confirm: -4; Aptamer quench SP: 102

How did COc1ccc(N(CC(=O)NC2CCCCC2)C(=O)CNC(=O)c2cccs2)cc1OC do in these assays?
Rin1-Abl PPI inh: 0; Rce1 inh: inactive; SKN-1 block: 14; GRK2 aptamer HTS: 0; T cell HTS: 263; Myeloid diff MLP: inactive

What do the screens show for `N/C(=N\OC(=O)COc1ccc2ccccc2c1)c1ccncc1`?
Rin1-Abl PPI inh: -1; Rce1 inh: inactive; SKN-1 block: 39*; GRK2 aptamer HTS: 0; T cell HTS: 564; Myeloid diff MLP: inactive

How did C=CCN1C=CC(=CC=C(C#N)C#N)C=C1 do in these assays?
Rin1-Abl PPI inh: -26; Rce1 inh: inactive; SKN-1 block: 8; GRK2 aptamer HTS: 0; T cell HTS: 461; Myeloid diff MLP: inactive

How did O=C(c1cccnc1)N1CCN(c2ccccc2Cl)CC1 do in these assays?
Rce1 inh: inactive; GRK2 aptamer HTS: 3; T cell HTS: 202

What do the screens show for `CC1CCN(c2ccc3c(c2)S(=O)(=O)c2cccc(C(=O)NCc4cccc(F)c4)c2C3=O)CC1`?
Rin1-Abl PPI inh: 0; SKN-1 block: -54; GRK2 aptamer HTS: 3; T cell HTS: 523; Myeloid diff MLP: inactive

How did O=C(Nc1ccc2nc(-c3cccs3)[nH]c2c1)c1cccs1 do in these assays?
Rin1-Abl PPI inh: 0; Rce1 inh: inactive; SKN-1 block: -15; GRK2 aptamer HTS: 0; T cell HTS: 140; Myeloid diff MLP: inactive

Results for COc1ccc(Cc2nnc(SC)[nH]c2=O)cc1OC ?
Rin1-Abl PPI inh: 0; Rce1 inh: inactive; SKN-1 block: -11; GRK2 aptamer HTS: 51*; T cell HTS: 287; Myeloid diff MLP: inactive; GRK2 inh confirm: -1; Aptamer quench SP: 98

Results for CCN(CC)CCNC(=O)CNC(=O)c1nn(-c2ccc(OC)cc2)c(=O)c2ccccc12 ?
Rin1-Abl PPI inh: -2; Rce1 inh: inactive; SKN-1 block: -18; GRK2 aptamer HTS: 0; T cell HTS: 466; Myeloid diff MLP: inactive; GRK2 inh confirm: 1; Aptamer quench SP: 95

How did CCCCNC(=O)N1CCN(c2ccnc3cc(Cl)ccc23)CC1 do in these assays?
Rin1-Abl PPI inh: -2; Rce1 inh: inactive; SKN-1 block: 21; GRK2 aptamer HTS: 0; T cell HTS: 276; Myeloid diff MLP: inactive

What do the screens show for `Cc1oc(-c2ccccc2F)nc1CN1CCC(C(=O)NC2CCCc3ccccc32)CC1` (centres undefined)?
Rin1-Abl PPI inh: -1; SKN-1 block: -2; GRK2 aptamer HTS: 0; T cell HTS: 630; Myeloid diff MLP: inactive; GRK2 inh confirm: -1; Aptamer quench SP: 94

How did CCCN(CC(=O)Nc1ccccc1C)C(=O)C1CC(=O)N(c2cccc(C)c2C)C1 (centres undefined) do in these assays?
Rin1-Abl PPI inh: -2; Rce1 inh: inactive; SKN-1 block: 9; GRK2 aptamer HTS: 4; T cell HTS: 629; Myeloid diff MLP: inactive; GRK2 inh confirm: 1; Aptamer quench SP: 98

Results for Cc1nn(-c2ccccc2)nc1CNC(=O)c1ncoc1-c1ccccc1 ?
Rin1-Abl PPI inh: -5; Rce1 inh: inactive; SKN-1 block: 5; GRK2 aptamer HTS: 0; T cell HTS: 258; Myeloid diff MLP: inactive

How did COC(=O)c1sc(-c2ccc(C(C)(C)C)cc2)cc1NC(=O)CCC(=O)O do in these assays?
Rin1-Abl PPI inh: 1; Rce1 inh: inactive; SKN-1 block: 11; GRK2 aptamer HTS: 4; T cell HTS: 219; Myeloid diff MLP: inactive

What do the screens show for `COc1ccc(-c2cc(C(=O)Nc3cccc(C(C)=O)c3)no2)cc1`?
Rin1-Abl PPI inh: 0; Rce1 inh: inactive; SKN-1 block: 3; GRK2 aptamer HTS: 0; T cell HTS: 341; Myeloid diff MLP: inactive; GRK2 inh confirm: -1; Aptamer quench SP: 99

Results for CSc1nnc(-c2ccccc2Cl)o1 ?
Rin1-Abl PPI inh: 1; Rce1 inh: inactive; SKN-1 block: 8; GRK2 aptamer HTS: 1; T cell HTS: 199; Myeloid diff MLP: inactive

Results for COc1cc(CN(C(=O)c2cccs2)C2CCS(=O)(=O)C2)cc(OC)c1OC (centres undefined) ?
Rin1-Abl PPI inh: 0; Rce1 inh: inactive; SKN-1 block: 6; GRK2 aptamer HTS: 1; T cell HTS: 501; Myeloid diff MLP: inactive

How did CCCn1cnc2cc(NCc3ccc(Br)cc3)ccc21 do in these assays?
Rin1-Abl PPI inh: -3; Rce1 inh: inactive; SKN-1 block: -3; GRK2 aptamer HTS: 0; T cell HTS: 128; Myeloid diff MLP: inactive; GRK2 inh confirm: -5; Aptamer quench SP: 103

How did O=C(Nc1cccc(-c2ccc(N3CCOCC3)nn2)c1)c1ccc(Cl)cc1 do in these assays?
Rin1-Abl PPI inh: 1; Rce1 inh: inactive; SKN-1 block: 5; GRK2 aptamer HTS: 2; T cell HTS: 214; Myeloid diff MLP: inactive; GRK2 inh confirm: 1; Aptamer quench SP: 96

Assay outcomes: PubChem BioAssay, several laboratories
